In ChEMBL document CHEMBL4196091 (Eur J Med Chem, 2018):
pIC50: −log10 of the molar value. Values belong to the compound of their own block, whether it stands above or below them. Calls of active or inactive are those of the source. The calls are words filed in the database; no cut-off is given here.

Columns and labels:
[1] = test system: A549; assay: Cell cycle arrest in human A549 cells assessed as accumulation at G2/M phase at 3 nM after 24 hrs by propidium iodide staining based flow cytometry; format: functional
Procedure, shortened: (§1)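 A549 cells maintained in DMEM (1 g/L glucose, 2 mM glutamine, penicillin/streptomycin/amphotericin B, 10% FBS) and treated for 24 h. Cells were then fixed, RNase-treated and stained with propidium iodide. DNA content was measured by flow cytometry to give cell-cycle phase distribution, including a sub-G1 peak. Data are means (±SD) of two experiments.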

[2] = test system: HT-29; assay: Antiproliferative activity against human HT-29 cells after 2 days by MTT assay; format: functional, cell-based; conditions: HT-29, 48 h
[3] = test system: MCF7; assay: Antiproliferative activity against human MCF7 cells after 2 days by MTT assay; format: functional, cell-based; conditions: MCF7, 48 h
[4] = test system: A549; assay: Antiproliferative activity against human A549 cells after 2 days by MTT assay; format: functional, cell-based; conditions: A549, 48 h
[5] = test system: HEK293; assay: Antiproliferative activity against HEK293 cells after 2 days by MTT assay; format: ADME, cell-based; conditions: Homo sapiens, HEK293, 48 h
[6] = test system: A549; assay: Cell cycle arrest in human A549 cells assessed as accumulation at sub-G0 phase at 20 nM after 24 hrs by propidium iodide staining based flow cytometry (reference value: 2 +/- 1%); format: functional; procedure, shortened: as §1
[7] = test system: A549; assay: Cell cycle arrest in human A549 cells assessed as accumulation at G0/G1 phase at 20 nM after 24 hrs by propidium iodide staining based flow cytometry (reference value: 73 +/- 3%); format: functional; procedure, shortened: as §1
[8] = test system: A549; assay: Cell cycle arrest in human A549 cells assessed as accumulation at S phase at 20 nM after 24 hrs by propidium iodide staining based flow cytometry (reference value: 15 +/- 6%); format: functional; procedure, shortened: as §1
[9] = test system: A549; assay: Cell cycle arrest in human A549 cells assessed as accumulation at G2/M phase at 20 nM after 24 hrs by propidium iodide staining based flow cytometry (reference value: 11 +/- 4%); format: functional; procedure, shortened: as §1
[10] = test system: HT-29; assay: Downregulation of c-Myc gene expression in human HT-29 cells assessed as c-Myc mRNA level at […] after 48 hrs by RT-PCR method (reference value: 100%); format: functional
[11] = test system: HT-29; assay: Downregulation of hTERT gene expression in human HT-29 cells assessed as hTERT mRNA level at […] after 48 hrs by RT-PCR method (reference value: 100%); format: functional
[12] = test system: HT-29; assay: Downregulation of VEGF gene expression in human HT-29 cells assessed as VEGF mRNA level at […] after 48 hrs by RT-PCR method (reference value: 100%); format: functional
[13] = test system: HT-29; assay: Inhibition of VEGF protein secretion in human HT-29 cells assessed as VEGF protein level at […] after 48 hrs by ELISA (reference value: 100%); format: functional; design: scale not given: the % may be the effect or the level left
[14] = Selectivity index, ratio of IC50 for HEK293 cells to IC50 for human HT-29 cells; conditions: HEK293 cells versus HT-29 cells
[15] = Selectivity index, ratio of IC50 for HEK293 cells to IC50 for human MCF7 cells; conditions: HEK293 cells versus MCF7 cells
[16] = Selectivity index, ratio of IC50 for HEK293 cells to IC50 for human A549 cells; conditions: HEK293 cells versus A549 cells
[17] = test system: A549; assay: Cell cycle arrest in human A549 cells assessed as accumulation at sub-G0 phase at 50 nM after 24 hrs by propidium iodide staining based flow cytometry (reference value: 2 +/- 1%); format: functional; procedure, shortened: as §1
[18] = test system: A549; assay: Cell cycle arrest in human A549 cells assessed as accumulation at G0/G1 phase at 50 nM after 24 hrs by propidium iodide staining based flow cytometry (reference value: 73 +/- 3%); format: functional; procedure, shortened: as §1
[19] = test system: A549; assay: Cell cycle arrest in human A549 cells assessed as accumulation at S phase at 50 nM after 24 hrs by propidium iodide staining based flow cytometry (reference value: 15 +/- 6%); format: functional; procedure, shortened: as §1
[20] = test system: A549; assay: Cell cycle arrest in human A549 cells assessed as accumulation at G2/M phase at 50 nM after 24 hrs by propidium iodide staining based flow cytometry (reference value: 11 +/- 4%); format: functional; procedure, shortened: as §1
[21] = test system: HT-29; assay: Downregulation of c-Myc gene expression in human HT-29 cells assessed as c-Myc mRNA level at 10 nM after 48 hrs by RT-PCR method (reference value: 100%); format: functional
Procedure, shortened: (§2)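 HT-29 cells were taken at 70–80% confluence and seeded at 1.5 x 10^5 per well. After 24 h they were exposed to compound for 48 h. Total RNA was isolated and TaqMan RT-qPCR run for VEGF-A, c-MYC and hTERT, normalized to β-actin. Expression is given as percent of DMSO control, with at least three measurements and one-sample t-tests.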

[22] = test system: HT-29; assay: Downregulation of hTERT gene expression in human HT-29 cells assessed as hTERT mRNA level at 10 nM after 48 hrs by RT-PCR method (reference value: 100%); format: functional; procedure, shortened: as §2
[23] = test system: HT-29; assay: Downregulation of VEGF gene expression in human HT-29 cells assessed as VEGF mRNA level at 10 nM after 48 hrs by RT-PCR method (reference value: 100%); format: functional; procedure, shortened: as §2
[24] = test system: HT-29; assay: Inhibition of VEGF protein secretion in human HT-29 cells assessed as VEGF protein level at 10 nM after 48 hrs by ELISA (reference value: 100%); format: functional; design: scale not given: the % may be the effect or the level left
[25] = test system: A549; assay: Cell cycle arrest in human A549 cells assessed as accumulation at sub-G0 phase at 7.5 nM after 24 hrs by propidium iodide staining based flow cytometry (reference value: 2 +/- 1%); format: functional
Procedure, shortened: (§3)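 A549 cells kept in DMEM (1 g/L glucose, 2 mM glutamine, antibiotics, amphotericin B, 10% FBS), treated 24 h with compound from 10 mM DMSO stock; fixed, RNase-treated, stained with propidium iodide, DNA content read by flow cytometry for phase distribution. Average (±SD) of two experiments.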

[26] = test system: A549; assay: Cell cycle arrest in human A549 cells assessed as accumulation at G0/G1 phase at 7.5 nM after 24 hrs by propidium iodide staining based flow cytometry (reference value: 73 +/- 3%); format: functional; procedure, shortened: as §3
[27] = test system: A549; assay: Cell cycle arrest in human A549 cells assessed as accumulation at S phase at 7.5 nM after 24 hrs by propidium iodide staining based flow cytometry (reference value: 15 +/- 6%); format: functional; procedure, shortened: as §3
[28] = test system: A549; assay: Cell cycle arrest in human A549 cells assessed as accumulation at G2/M phase at 7.5 nM after 24 hrs by propidium iodide staining based flow cytometry (reference value: 11 +/- 4%); format: functional; procedure, shortened: as §3
[29] = test system: A549; assay: Cell cycle arrest in human A549 cells assessed as accumulation at G2/M phase at antiproliferative IC50 after 24 hrs by propidium iodide staining based flow cytometry; format: functional; procedure, shortened: as §3
[30] = test system: HT-29; assay: Downregulation of c-Myc gene expression in human HT-29 cells assessed as c-Myc mRNA level at 3 nM after 48 hrs by RT-PCR method (reference value: 100%); format: functional
Procedure, shortened: (§4)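 HT-29 cells (1.5 x 10^5 per well, six-well plate) seeded 24 h, then exposed 48 h with DMSO control; total RNA extracted, target mRNA quantified by TaqMan RT-qPCR, normalized to β-actin, expressed as percentage of control. At least three measurements; one-sample t-tests.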

[31] = test system: HT-29; assay: Downregulation of hTERT gene expression in human HT-29 cells assessed as hTERT mRNA level at 3 nM after 48 hrs by RT-PCR method (reference value: 100%); format: functional; procedure, shortened: as §4
[32] = test system: HT-29; assay: Downregulation of VEGF gene expression in human HT-29 cells assessed as VEGF mRNA level at 3 nM after 48 hrs by RT-PCR method (reference value: 100%); format: functional; procedure, shortened: as §4
[33] = test system: HT-29; assay: Inhibition of VEGF protein secretion in human HT-29 cells assessed as VEGF protein level at 3 nM after 48 hrs by ELISA (reference value: 100%); format: functional; design: scale not given: the % may be the effect or the level left
Procedure, shortened: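 HT-29 cells (1.5 x 10^5 per well, six-well plate) seeded 24 h, then treated 48 h with DMSO control; secreted VEGF in culture supernatant measured by human VEGF ELISA kit, expressed as percentage of control. At least three measurements.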

pIC50 [2]: 8.74
pIC50 [3]: 8.47
pIC50 [4]: 8.51
Structure (SMILES): COc1cc2c(c(OC)c1OC)-c1ccc(OC)c(=O)cc1[C@@H](NC(=O)c1cccc(Cl)c1)CC2
Activity [1]: Active
pIC50 [5]: 8.52
Activity [6]: 6%
Activity [7]: 24%
Activity [8]: 15%
Activity [9]: 57%
Activity [10]: 20%
Activity [11]: 59%
Activity [12]: 30%
Activity [13]: 48%

pIC50 [2]: 8.38
pIC50 [3]: 8.24
pIC50 [4]: 8.90
Structure (SMILES): CCCCCc1ccc(C(=O)N[C@H]2CCc3cc(OC)c(OC)c(OC)c3-c3ccc(OC)c(=O)cc32)cc1
pIC50 [5]: 8.80
selectivity ratio [14]: 0.4
selectivity ratio [15]: 0.3
selectivity ratio [16]: 1.3

pIC50 [2]: 8.24
pIC50 [3]: 8.69
pIC50 [4]: 8.70
Structure (SMILES): COc1cc2c(c(OC)c1OC)-c1ccc(OC)c(=O)cc1[C@@H](NC(=O)c1ccccc1C)CC2
pIC50 [5]: 8.05
Activity [17]: 8%
Activity [18]: 24%
Activity [19]: 14%
Activity [20]: 47%

pIC50 [2]: 8.00
pIC50 [3]: 8.39
pIC50 [4]: 7.51
Structure (SMILES): COc1cc2c(c(OC)c1OC)-c1ccc(OC)c(=O)cc1[C@@H](NC(=O)CI)CC2
pIC50 [5]: 7.72
Activity [21]: 42%
Activity [22]: 59%
Activity [23]: 42%
Activity [24]: 89%

pIC50 [2]: 8.05
pIC50 [3]: 7.51
pIC50 [4]: 8.06
Structure (SMILES): COc1cc2c(c(OC)c1OC)-c1ccc(OC)c(=O)cc1[C@@H](NC(=O)c1ccc(C)cc1)CC2
pIC50 [5]: 7.79
Activity [17]: 13%
Activity [18]: 44%
Activity [19]: 26%
Activity [20]: 16%

Structure (SMILES): COc1cc2c(c(OC)c1OC)-c1ccc(OC)c(=O)cc1[C@@H](NC(=O)Cc1ccccc1)CC2
pIC50 [2]: 8.55
pIC50 [3]: 8.59
pIC50 [4]: 8.55
pIC50 [5]: 8.41
Activity [6]: 5%
Activity [7]: 19%
Activity [8]: 16%
Activity [9]: 60%

Structure (SMILES): COc1cc2c(c(OC)c1OC)-c1ccc(OC)c(=O)cc1[C@@H](NC(=O)CF)CC2
pIC50 [2]: 8.33
pIC50 [3]: 8.14
pIC50 [4]: 8.11
pIC50 [5]: 8.15
Activity [25]: 2%
Activity [26]: 25%
Activity [27]: 15%
Activity [28]: 60%
Activity [29]: Active
Activity [30]: >100%
Activity [31]: >100%
Activity [32]: >100%
Activity [33]: 88%
